ChEMBL document CHEMBL3526018, “Metabolites of PPI-2458, a selective, irreversible inhibitor of methionine aminopeptidase-2: structure determination and in vivo activity” (Drug Metab Dispos, 2013)
Calls of active or inactive are those of the source. The calls are words filed in the database; no cut-off is given here.

Assays:
Rattus norvegicus [1] = assay: Inhibition of MetAP2 level in Sprague-Dawley rat liver assessed as free enzyme level at 0.3 mg/kg, iv by ELISA; format: functional, organism-based; parameters: dose 0.3 mg/kg
Outline: (§1)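 Male Sprague-Dawley rats (200-225 g, n=3 per group) were dosed once IV at 0.3 mg/kg or PO at 0.3 or 3.0 mg/kg, in 11% HPCD in water. Blood, liver, lung, thymus and pooled non-mesenteric lymph nodes were taken at ~24 h and lysed or homogenized with NP-40. Free MetAP2 was measured by ELISA and expressed as % of vehicle.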

Rattus norvegicus [2] = assay: Inhibition of MetAP2 level in Sprague-Dawley rat lymph nodes assessed as free enzyme level at 0.3 mg/kg, iv by ELISA; format: functional, organism-based; parameters: dose 0.3 mg/kg; outline: as §1
Rattus norvegicus [3] = assay: Inhibition of MetAP2 level in Sprague-Dawley rat whole blood assessed as free enzyme level at 3 mg/kg, po by ELISA; format: functional, organism-based; parameters: dose 3 mg/kg; outline: as §1
Rattus norvegicus [4] = assay: Inhibition of MetAP2 level in Sprague-Dawley rat thymus assessed as free enzyme level at 0.3 mg/kg, po by ELISA; format: functional, organism-based; parameters: dose 0.3 mg/kg; outline: as §1
[5] = Retention time in monkey liver microsomes treated with at 5 mM PPI-2458 by LC/MS analysis; format: ADME, Macaca mulatta; conditions: rhesus monkey, 5000 µM
Outline: (§2)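 Liver microsomes (pooled male/female) in 100 mM KPO4 pH 7.4 with PPI-2458 (5 mM stock), pre-incubated 5 min at 37°C, then 10 mM NADPH added; 20 min at 37°C with shaking. Time-zero and no-NADPH controls. Quenched with CH3CN; supernatant dried and redissolved in water. Analysed by LC-MS, ESI+ full scan 300–800 amu, C18 column, 10→50% B gradient.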

Rattus norvegicus [6] = assay: Inhibition of MetAP2 level in Sprague-Dawley rat lymph nodes assessed as free enzyme level at 0.3 mg/kg, po by ELISA; format: functional, organism-based; parameters: dose 0.3 mg/kg; outline: as §1
Rattus norvegicus [7] = assay: Inhibition of MetAP2 level in Sprague-Dawley rat lung assessed as free enzyme level at 0.3 mg/kg, po by ELISA; format: functional, organism-based; parameters: dose 0.3 mg/kg; outline: as §1
Rattus norvegicus [8] = assay: Inhibition of MetAP2 level in Sprague-Dawley rat whole blood assessed as free enzyme level at 0.3 mg/kg, po by ELISA; format: functional, organism-based; parameters: dose 0.3 mg/kg; outline: as §1
Rattus norvegicus [9] = assay: Inhibition of MetAP2 level in Sprague-Dawley rat lymph nodes assessed as free enzyme level at 3 mg/kg, po by ELISA; format: functional, organism-based; parameters: dose 3 mg/kg; outline: as §1
Liver microsome [10] = assay: Retention time in rat liver microsomes treated with at 5 mM PPI-2458 by LC/MS analysis; format: ADME; conditions: 5000 µM; outline: as §2
Rattus norvegicus [11] = assay: Inhibition of MetAP2 level in Sprague-Dawley rat whole blood assessed as free enzyme level at 0.3 mg/kg, iv by ELISA; format: functional, organism-based; parameters: dose 0.3 mg/kg; outline: as §1
Rattus norvegicus [12] = assay: Inhibition of MetAP2 level in Sprague-Dawley rat liver assessed as free enzyme level at 0.3 mg/kg, po by ELISA; format: functional, organism-based; parameters: dose 0.3 mg/kg; outline: as §1
[13] = Retention time in mouse liver microsomes treated with at 5 mM PPI-2458 by LC/MS analysis; format: ADME; conditions: 5000 µM; outline: as §2
[14] = molecular target: Methionine aminopeptidase 2 (Homo sapiens) (UniProt P50579); assay: Inhibition of human MetAP2 activity after end of experiment; parameters: scale not given: the % may be the effect or the level left
Sequence of Methionine aminopeptidase 2 (Homo sapiens) (P50579 2-478 limits assumed): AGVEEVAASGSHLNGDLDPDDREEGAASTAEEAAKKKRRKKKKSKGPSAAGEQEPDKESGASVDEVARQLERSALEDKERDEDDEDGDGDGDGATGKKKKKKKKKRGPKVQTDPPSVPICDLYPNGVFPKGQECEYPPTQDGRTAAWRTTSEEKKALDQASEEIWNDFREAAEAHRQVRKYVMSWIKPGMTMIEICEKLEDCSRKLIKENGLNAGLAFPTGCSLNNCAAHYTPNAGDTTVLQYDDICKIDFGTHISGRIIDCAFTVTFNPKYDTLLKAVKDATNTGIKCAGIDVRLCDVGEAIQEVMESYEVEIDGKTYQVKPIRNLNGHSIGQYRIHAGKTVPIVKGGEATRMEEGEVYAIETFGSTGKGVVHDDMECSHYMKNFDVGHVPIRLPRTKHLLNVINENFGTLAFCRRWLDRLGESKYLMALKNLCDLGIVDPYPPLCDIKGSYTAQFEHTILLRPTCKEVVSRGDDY

Rattus norvegicus [15] = assay: Inhibition of MetAP2 level in Sprague-Dawley rat thymus assessed as free enzyme level at 0.3 mg/kg, iv by ELISA; format: functional, organism-based; parameters: dose 0.3 mg/kg; outline: as §1
Liver microsome [16] = assay: Retention time in dog liver microsomes treated with at 5 mM PPI-2458 by LC/MS analysis; format: ADME, Canis lupus familiaris; conditions: 5000 µM; outline: as §2
Liver microsome [17] = assay: Retention time in human liver microsomes treated with at 5 mM PPI-2458 by LC/MS analysis; format: ADME; conditions: 5000 µM; outline: as §2
Rattus norvegicus [18] = assay: Inhibition of MetAP2 level in Sprague-Dawley rat lung assessed as free enzyme level at 0.3 mg/kg, iv by ELISA; format: functional, organism-based; parameters: dose 0.3 mg/kg; outline: as §1
Rattus norvegicus [19] = assay: Inhibition of MetAP2 level in Sprague-Dawley rat liver assessed as free enzyme level at 3 mg/kg, po by ELISA; format: functional, organism-based; parameters: dose 3 mg/kg; outline: as §1
Rattus norvegicus [20] = assay: Inhibition of MetAP2 level in Sprague-Dawley rat lung assessed as free enzyme level at 3 mg/kg, po by ELISA; format: functional, organism-based; parameters: dose 3 mg/kg; outline: as §1
Rattus norvegicus [21] = assay: Inhibition of MetAP2 level in Sprague-Dawley rat thymus assessed as free enzyme level at 3 mg/kg, po by ELISA; format: functional, organism-based; parameters: dose 3 mg/kg; outline: as §1
[22] = molecular target: Methionine aminopeptidase 2 (Homo sapiens) (UniProt P50579); assay: Inhibition of human MetAP2 assessed as remaining enzyme activity after 8 hrs; parameters: concentration or dose not given beside the values
Outline: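 The hMetAP2 assay follows the fraction of active enzyme remaining during an 8 h incubation with inhibitor, relative to an enzyme-only control.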

Row | Structure (SMILES) | inhibition (Rattus norvegicus [1]) | inhibition (Rattus norvegicus [2]) | inhibition (Rattus norvegicus [3]) | inhibition (Rattus norvegicus [4]) | Retention_time [5] | inhibition (Rattus norvegicus [6]) | inhibition (Rattus norvegicus [7]) | inhibition (Rattus norvegicus [8]) | inhibition (Rattus norvegicus [9]) | Retention_time (Liver microsome [10]) | inhibition (Rattus norvegicus [11]) | inhibition (Rattus norvegicus [12]) | Retention_time [13] | inhibition (Rattus norvegicus [15]) | Retention_time (Liver microsome [16]) | Retention_time (Liver microsome [17]) | inhibition (Rattus norvegicus [18]) | inhibition (Rattus norvegicus [19]) | inhibition (Rattus norvegicus [20]) | Activity [22] | also measured
1 | CO[C@@H]1[C@H](OC(=O)N[C@@H](C(N)=O)C(C)C)CC[C@]2(CO2)[C@H]1[C@@]1(C)O[C@@H]1C[C@H]1OC1(C)C | Active | Active | Active | inactive | 20.8 min | inactive | inactive | inactive | Active | 20.8 min | Active | inactive | 20.8 min | Active | 20.8 min | 20.8 min | Active | Active | Active | 10% | Activity [14]: 90%; inhibition (Rattus norvegicus [21]): Active
2 | CO[C@@H]1[C@H](OC(=O)N[C@@H](C(N)=O)C(C)C)CC[C@]2(CO2)[C@H]1[C@@]1(C)O[C@@H]1C/C=C(\C)CO | Active | Active | Active | inactive | 17.6 min | inactive | inactive | inactive | Active | 17.6 min | Active | inactive | 17.6 min | Active | 17.6 min | 17.6 min | Active | Active | Active | 9% | Activity [14]: 90%; inhibition (Rattus norvegicus [21]): Active
3 | CO[C@@H]1[C@H](OC(=O)N[C@@H](C(N)=O)C(C)C)CC[C@]2(CO2)[C@H]1[C@@]1(C)O[C@@H]1CCC(C)(C)O | – | – | – | – | – | – | – | – | – | – | – | – | – | – | – | – | – | – | – | 90% | –
4 | CO[C@@H]1[C@H](OC(=O)N[C@@H](C(N)=O)C(C)(C)O)CC[C@]2(CO2)[C@H]1[C@@]1(C)O[C@@H]1CC=C(C)C | Active | Active | Active | Active | 26.7 min | Active | Active | Active | Active | 26.7 min | Active | Active | 26.7 min | Active | 26.7 min | 26.7 min | Active | Active | Active | 1% | inhibition (Rattus norvegicus [21]): Active
5 | CO[C@@H]1[C@H](OC(=O)N[C@@H](C(N)=O)C(C)C)CC[C@]2(CO2)[C@H]1[C@@]1(C)O[C@@H]1C[C@@H]1OC1(C)C | Active | Active | Active | inactive | 20.1 min | inactive | inactive | inactive | Active | 20.1 min | Active | inactive | 20.1 min | Active | 20.1 min | 20.1 min | Active | Active | Active | 58% | Activity [14]: 40%; inhibition (Rattus norvegicus [21]): Active
6 | CO[C@@H]1[C@H](OC(=O)N[C@@H](C(N)=O)C(C)(C)O)CC[C@]2(CO2)[C@H]1[C@@]1(C)O[C@@H]1C[C@H]1OC1(C)C | – | – | – | – | – | – | – | – | – | – | – | – | – | – | – | – | – | – | – | 6% | –
7 | CO[C@@H]1[C@H](OC(=O)N[C@@H](C(N)=O)C(C)(C)O)CC[C@]2(CO2)[C@H]1[C@@]1(C)O[C@@H]1C[C@@H]1OC1(C)C | – | – | – | – | – | – | – | – | – | – | – | – | – | – | – | – | – | – | – | 39% | –
